Screens as filed in PubChem.
SENP8 block-1 – SENP8 protease inhibition; AID 2540; actives 1.2% (n = 330,000); purified SENP8, Z-RLRGG-aminoluciferin cleavage, luminescence; inhibition, % at 10 µM; in the data active = inhibition above about 50%
SENP1 inh – inhibitors of human SENP1 SUMO protease catalytic domain | AID 624204 | inhibition, % at 10 µM | Q9P0U3 | recombinant SENP1 catalytic domain, CyPet-SUMO1-YPet FRET cleavage | actives 0.21% (n = 360,000);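 active = inhibition at least 30% at 10 µM, raw YFP signal under a set limit, fluorescence ratio 0.5 to 1.5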
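Compound: 10 µM single point, 0.5% DMSO; Test system: hSENP1 catalytic domain, recombinant; Timing: 50 min reaction at room temperature; Technique: FRET, CFP and YFP emission; Control set: no-enzyme wells low, DMSO-plus-enzyme wells high control.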
SENP7 block – SENP7 protease inhibition | Q9BQF6 | recombinant SENP7, Z-RLRGG-aminoluciferin luminescence, 40 min | inhibition, % at 5 µM | actives 1.5% (n = 330,000) | AID 434973;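 active = inhibition above about 50% at the single test dose, limit read from the data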
Target sequence (Q9BQF6 706-1050 limits assumed): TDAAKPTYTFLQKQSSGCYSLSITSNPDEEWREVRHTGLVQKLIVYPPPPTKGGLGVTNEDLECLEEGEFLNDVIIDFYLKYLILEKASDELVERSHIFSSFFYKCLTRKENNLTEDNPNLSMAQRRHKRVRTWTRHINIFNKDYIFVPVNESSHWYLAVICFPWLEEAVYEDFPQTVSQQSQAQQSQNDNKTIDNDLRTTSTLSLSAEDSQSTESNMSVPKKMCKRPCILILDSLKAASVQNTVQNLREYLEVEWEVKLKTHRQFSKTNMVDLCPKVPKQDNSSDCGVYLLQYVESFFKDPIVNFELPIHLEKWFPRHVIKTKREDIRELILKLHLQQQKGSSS
SENP8 block-2 – inhibitors of human SENP8 protease | Q96LD8 | recombinant SENP8, Nedd8 substrate fluorescence | inhibition, % at 20 µM | actives 0.64% (n = 360,000); in the data active = inhibition mostly above about 40%, no sharp cut-off; inactive = mostly below about 27%
SENP6 block – blocks the human protease SENP6 | Recombinant SENP6 catalytic domain, aminoluciferin luminescence | inhibition, % at 10 µM | actives 1.8% (n = 330,000) | AID 2599;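 active = inhibition above about 50% at the single tested dose, limit read from the data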
A number is an active result; i = inactive; nt = not tested or not shown. Most compounds without a hit are left out; they make up all but 2.5% or so of the library.

SMILES | SENP8 block-1 | SENP1 inh | SENP7 block | SENP8 block-2 | SENP6 block
COC(=O)c1ccc(C(=O)OC)c(NC(=S)N2CCCC(C)C2)c1 (centres undefined) | i | i | i | i | i
Cc1noc(C)c1C(=O)OCC(=O)NCc1ccc(Cl)cc1 | i | i | i | i | i
O=C(O)Cc1ccc(NC(=S)Nc2ccc(Br)cc2Cl)cc1 | i | i | i | i | i
O=C1C(NS(=O)(=O)c2ccc(Cl)cc2)=C(N2CCCCC2)C(=O)c2ccccc21 | i | i | i | 46 | i
CSc1nc(C)cc(-c2cc(C(=O)Nc3ccccc3)on2)n1 | i | nt | i | nt | i
O=c1nc(Nc2cccc(Cl)c2)oc2cc(Cl)oc(=O)c12 | 95.4 | i | i | i | 95.5
O=c1cc(CSc2nnc(Nc3ccccc3)s2)nc2sccn12 | i | i | i | i | i
CN1C(=O)/C(=C/c2ccc(-c3ccccc3[N+](=O)[O-])o2)SC1=Nc1ccc(Cl)c(C(=O)O)c1 | nt | i | nt | 41.7 | nt
CCN(CC)c1ccc2cc(-c3nc4ccccc4[nH]3)c(=O)oc2c1 | 51 | i | 95 | i | 69
O=C(O)c1ccc(S(=O)(=O)/N=C2\C=C(Nc3ccccc3F)C(=O)c3ccccc32)cc1 | 96 | i | 65 | 88 | 98
O=C(Nc1ccccc1Br)C1CC(=O)N(c2ccc3c4c(cccc24)CC3)C1 (centres undefined) | i | i | i | i | i
Nc1nnnn1-c1cccc([N+](=O)[O-])c1 | nt | i | nt | i | nt
CC(=O)[C@@H]1[C@@H]2C(=O)N(C3CCCCC3)C(=O)[C@@H]2C2c3ccccc3C=CN21 (some centres undefined) | i | nt | i | nt | 55
O=C(NNC(=O)c1ccc(NC(=O)C2CC2)cc1)c1ccc(F)cc1 | i | i | i | i | i
COc1ccc2c(c1)CC/C2=N\OC(=O)c1ccccc1OC | i | i | 67 | i | 68
C[C@@](Cc1ccc(O)c(O)c1)(NN)C(=O)O | nt | i | nt | 39 | nt
Cc1cccc(NC(=O)Nc2cccc(F)c2)n1 | i | i | i | i | i
Cn1c(/C=C/c2ccc(Cl)cc2)c([N+](=O)[O-])c(=O)n(C)c1=O | i | 34 | i | i | i
CC(=O)c1ccc(S(=O)(=O)NCC(=O)Nc2nc3ccccc3[nH]2)cc1 | i | i | i | i | i
Cc1ccc(-n2sc3ccccc3c2=O)cc1 | 86 | i | 77 | i | 94
O=[N+]([O-])c1cc2oc3c(c2c(C=NCc2ccccc2)c1O)CCCC3 | i | 46 | i | i | i
COc1cccc(C2C(=O)c3ccccc3C2=O)c1 | i | i | i | i | i
CN(C)/C=C1/C(=O)N(c2ccc([N+](=O)[O-])cc2)N=C1c1ccccc1 | 96 | nt | 97 | nt | 101
O=C(Nc1ccc(N2CCCC2)cc1)C(Cl)c1ccccc1 (centres undefined) | i | i | i | i | 66
CCOc1ccc(C(=O)N/N=C/c2ccc(SC)cc2)cc1 | i | i | i | i | i
SMILES | SENP8 block-1 | SENP1 inh | SENP7 block | SENP8 block-2 | SENP6 block
COc1ccc(-c2nc(-c3cccs3)no2)cc1 | 96.5 | i | 98.6 | i | 98.6
CN1/C(=C/C(=O)c2nc(S(C)(=O)=O)ncc2Cl)C(C)(C)c2ccccc21 | i | 42 | i | i | i
O=C(Nc1cccc(NC(=O)c2ccc3c(c2)OCO3)c1)c1ccccc1 | i | i | i | i | i
COc1ccccc1/C=N/Nc1nncc2ccccc12 | i | i | i | i | i
COc1ccc(-c2cc3ccc(OCC(N)=O)cc3oc2=O)cc1OC | i | i | i | i | i
Fc1cccc(-c2csc(-c3ccno3)n2)c1 | i | i | i | i | i
COc1ccc(-c2ccc3c(c2)S(=O)(=O)c2cccc(C(=O)N4CCN(c5c(Cl)cncc5Cl)CC4)c2C3=O)cc1OC | i | 51 | i | i | i
CC1(C(=O)NC2CCCC2)CCC(=O)N1CCOc1ccccc1 (centres undefined) | nt | i | nt | i | nt
CC(C)c1ccccc1NC(=O)Nc1nnc([C@@H]2C[C@H](O)[C@@H](CO)O2)s1 | nt | i | nt | i | nt
Nc1nn2c(-c3ccccc3)cc(=O)[nH]c2c1N=Nc1ccc(Br)cc1 | nt | i | nt | 41 | nt
Cc1nc(SCC(=O)Nc2nc3ccccc3s2)c(C#N)c(C)c1C | i | i | i | i | i
Cc1cccc2c(N=Nc3ccc(S(=O)(=O)Nc4ccc(Cl)cc4)cc3[N+](=O)[O-])c(O)[nH]c12 | i | i | i | 40.2 | i
COc1ccccc1/C=C1\SC(=S)N(CCC(=O)N2CCCCC2CCO)C1=O (centres undefined) | i | i | i | 51 | i
CCc1nc2c(OCc3ccc(F)cc3)cccn2c1N(C)C(=O)COc1ccccc1 | nt | i | nt | i | nt
O=C1CCCC2=C1Sc1ccccc1N2 | i | 52 | i | i | i
